Only some compounds are listed: those with a hit (about 1.3% of all), similar ones and a draw of the others.
RBBP9 inh – human RBBP9 inhibitors, primary screen, biochemical, fluorescence polarization, FP-Rh probe, HTS; inhibition, % at 7.94 µM; AID 1515, 2009; actives 0.2% (n = 220,000); Serine hydrolase RBBP9 (Homo sapiens), O75884; recombinant RBBP9;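 active means inhibition above the campaign mean of all tested compounds plus 3 SD, cut at about 14% in these data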;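 further: plate controls were DMSO wells with RBBP9 for no effect and wells lacking RBBP9 protein for full effect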
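Material: RBBP9 protein. Amount: RBBP9 at 2.5 µM in dispensed solution, before mixing. Schedule: 30 min then 45 min, 25 °C. Medium: Tris buffer pH 8.0, NaCl, Pluronic. Measured by: fluorescence polarization. Measure: percent inhibition from mP, scaled between DMSO and no-protein wells. Replication: one well per compound.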
Fam108B counter – mouse Fam108B serine hydrolase inhibitors, primary screen, counter-screen for RBBP9 inhibitor project, biochemical, fluorescence polarization. recombinant Fam108B, FP-Rh probe fluorescence polarization. inhibition, % at 9.51 µM. actives 0.33% (n = 300,000). AID 1947, 2009;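 active means inhibition above the screen mean inhibition plus 3 SD, computed separately per campaign, cut at about 18% in these data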;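 further: inhibitors lower polarization as less probe binds the enzyme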
LYPLA2 inh – LYPLA2 inhibitors, primary screen, counter-screen for PME1 inhibitor project, biochemical, fluorescence polarization, FP-Rh probe ABPP. Acyl-protein thioesterase 2 (Homo sapiens), O95372. recombinant LYPLA2. inhibition, % at 5.9 µM. actives 0.38% (n = 320,000). AID 2177, 2009;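 active means inhibition above the screen-wide mean plus 3 SD, limit set per campaign, cut at about 26% in these data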;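 further: 0% = LYPLA2 with DMSO and 100% = wells lacking LYPLA2 enzyme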
Target sequence (O95372 whole entry, looked up): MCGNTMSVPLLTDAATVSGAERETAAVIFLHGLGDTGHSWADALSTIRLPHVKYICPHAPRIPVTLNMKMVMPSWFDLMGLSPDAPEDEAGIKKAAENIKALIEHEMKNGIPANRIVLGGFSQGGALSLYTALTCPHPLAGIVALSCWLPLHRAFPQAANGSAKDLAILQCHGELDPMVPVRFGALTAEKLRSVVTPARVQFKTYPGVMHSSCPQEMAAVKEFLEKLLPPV
PME-1 primary – PME-1 inhibitors via competitive probe labeling, primary screen, biochemical, fluorescence polarization, FP-Rh probe, HTS. Protein phosphatase methylesterase 1 (Homo sapiens), Q9Y570. recombinant PME-1. inhibition, % at 5.9 µM. actives 0.53% (n = 320,000). AID 2130, 2009;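 active means inhibition above the campaign mean of all compounds plus 3 SD, cut at about 26% in these data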;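 further: competitive labeling of PME-1 active site by serine hydrolase directed probe; 0% = PME-1 with DMSO and 100% = wells lacking PME-1 enzyme; inhibitors block probe labeling so polarization falls and inhibition rises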
LYPLA1 counter – LYPLA1 inhibitors, primary screen, counter-screen for PME1 inhibitor project, biochemical, fluorescence polarization, FP-Rh probe ABPP; Acyl-protein thioesterase 1 (Homo sapiens), O75608; recombinant LYPLA1; inhibition, % at 5.9 µM; actives 0.16% (n = 320,000);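 active means inhibition above the mean of all tested compounds plus 3 SD, set per campaign, cut at about 14% in these data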;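 further: inhibitors block serine hydrolase probe labeling of LYPLA1 so polarization falls; 0% = enzyme with DMSO and 100% = wells lacking LYPLA1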
Target sequence (O75608 whole entry, looked up): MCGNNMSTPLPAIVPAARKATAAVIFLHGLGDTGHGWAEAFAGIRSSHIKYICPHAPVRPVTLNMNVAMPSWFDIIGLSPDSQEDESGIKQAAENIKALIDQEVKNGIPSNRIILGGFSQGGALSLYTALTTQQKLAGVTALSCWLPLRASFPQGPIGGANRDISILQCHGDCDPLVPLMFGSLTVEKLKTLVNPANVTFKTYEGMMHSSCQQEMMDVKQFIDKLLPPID
PAD4 FP inh – human PAD4 inhibitors, primary screen, biochemical, fluorescence polarization, 1536-well format | Protein-arginine deiminase type-4 (Homo sapiens), Q9UM07 | inhibition, % at 6.36 µM | recombinant PAD4, RCA probe fluorescence polarization | actives 0.41% (n = 330,000);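 active means percent inhibition above a cutoff equal to the mean of all tested compounds plus 3 SD, cut at about 15% in these data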;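 further: 0% = PAD4 with RCA probe and DMSO and 100% = probe without PAD4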
LYPLA2 conf – LYPLA2 inhibitors, retest, confirmation, counter-screen for PME1 inhibitor project, biochemical, fluorescence polarization, FP-Rh probe ABPP | shares compounds with LYPLA2 inh | recombinant LYPLA2 | inhibition, % at 5.9 µM | actives 72% (n = 1,100) | AID 2232, 2010;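 active means mean inhibition across replicates above the hit cutoff set in the primary screen, cut at about 26% in these data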;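 further: blocked labeling of the enzyme by serine hydrolase FP-Rh probe lowers polarization; 0% = enzyme with DMSO and 100% = wells lacking LYPLA2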
LYPLA2 gel ABPP – LYPLA2 inhibitors in proteome, late-stage follow-up, gel-based competitive ABPP, fluorescence, assay provider | shares compounds with LYPLA2 inh | rhLYPLA2 in mouse brain proteome, gel ABPP FP-Rh | inhibition, % at 20 µM | actives 30% (n = 150) | AID 652029, 2013;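 active means inhibition of LYPLA2 enzyme probe labeling above about 50%, limit read from the data; inactive means inhibition below that limit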;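 further: loss of FP-Rh probe labeling of the LYPLA2 gel band measured as band density; 0% = DMSO only control band and 100% = blank gel background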
An asterisk follows results filed as active; x = no result shown.

SMILES | RBBP9 inh | Fam108B counter | LYPLA2 inh | PME-1 primary | LYPLA1 counter | PAD4 FP inh | LYPLA2 conf | others
Cc1nc(C(=O)NC2CCCCC2)sc1C1(C)CC(c2cccc([N+](=O)[O-])c2)=NO1 (configuration not stated) | x | -1.4 | 50.3* | 4.4 | -1.3 | -5.2 | 59.6* | LYPLA2 gel ABPP=45.0
COc1ccc(Oc2coc3cc(OC(=O)c4cccs4)ccc3c2=O)cc1 | 1.0 | -11.4 | 40.5* | -1.0 | 4.1 | -7.3 | 46.4*
CCOc1cc(/C=N/Nc2ncnc(Cl)c2N)ccc1O | -9.4 | 4.9 | 3.3 | -4.0 | -0.1 | -0.2 | x
COc1cccc(/C=N/NC(=S)Nc2cccc(S(=O)(=O)N(C)C)c2)c1 | -12.1 | -0.9 | 1.1 | 15.4 | -4.7 | -9.4 | x
O=C(CN1C(=O)S/C(=C\c2ccc(C(=O)O)cc2)C1=O)Nc1ccccc1 | x | -8.2 | 58.4* | 1.0 | 2.3 | -5.5 | 66.7* | LYPLA2 gel ABPP=63.0*
O=C(NC(=S)Nc1cccc(O)c1)C1CCCCC1 | x | x | x | x | x | -1.6 | x
Cc1onc(-c2ccccc2)c1C(=O)OCc1nnc(-c2ccc([N+](=O)[O-])cc2)o1 | x | x | 28.2* | 2.2 | -0.3 | 3.1 | 28.4*
COc1ccc(N2CCN(C(=O)c3ccc(CNc4c(N5CCOCC5)c(=O)c4=O)cc3)CC2)cc1 | -4.2 | 3.2 | 51.5* | -3.3 | 1.4 | -1.6 | 58.0* | LYPLA2 gel ABPP=35.0
COc1ccc(C(=O)Nc2cc(C)nn2-c2ccc(F)cc2)cc1 | x | 0.7 | -2.8 | 0.4 | -0.5 | 3.2 | x
COc1cc(N)c(Cl)cc1C(=O)N[C@H]1CCN(CCCOc2ccc(F)cc2)C[C@H]1OC | x | -1.3 | 26.7* | -3.9 | 13.7 | 2.2 | 31.1*
O=C(N/N=C/c1cccc(Oc2ccc([N+](=O)[O-])cc2[N+](=O)[O-])c1)c1cncc(Br)c1 | 8.0 | 16.1 | 44.9* | 16.1 | -2.3 | 4.5 | 38.7*
COc1ccc(C2CC(=O)Oc3cc(O)ccc32)cc1 (configuration not stated) | x | x | x | x | x | 0.1 | x
O=C(COC(=O)c1ccc(O)cc1)c1ccc(S(=O)(=O)N2CCCCC2)cc1 | x | x | 44.3* | -0.3 | 4.2 | -1.5 | 34.7*
CC(=O)c1ccc(NC(=O)C[n+]2cccc(C)c2)cc1 | x | -0.5 | 1.9 | -2.7 | 1.3 | 3.8 | x
O=C(c1ccc(CNc2c(N3CCCC3)c(=O)c2=O)cc1)N1CC=C(c2ccccc2)CC1 | -3.1 | 3.0 | 47.0* | 6.9 | 11.9 | 2.0 | 52.5* | LYPLA2 gel ABPP=21.0
CCCCOc1ccc(OC(=O)c2cccnc2)cc1 | -6.4 | 6.1 | 2.4 | 1.3 | -0.6 | -3.9 | x
O=C(c1ccc([N+](=O)[O-])cc1)N1CCOC12CCN(c1ncc(C(F)(F)F)cc1Cl)CC2 | 3.6 | -4.6 | 38.1* | 1.7 | 0.6 | 0.6 | 56.7* | LYPLA2 gel ABPP=8.0
O=c1c2c([N+](=O)[O-])cc([N+](=O)[O-])cc2sn1Cc1ccccc1 | x | 3.8 | 4.4 | 10.8 | -3.9 | 0.9 | x
O=C(NCc1ccccn1)c1ccc(OC2CCN(Cc3cccs3)CC2)cc1 | x | -0.6 | 28.0* | 2.3 | -1.9 | 4.7 | 6.3
O=C(O)c1cccc(NC2=C(N3CCOCC3)C(=O)c3ccccc3C2=O)c1 | 8.4 | 2.2 | 1.0 | -6.0 | 2.3 | 10.2 | x
